Data reported in ChEMBL document CHEMBL5724801, “EUbOPEN Chemogenomics Library - Multiplex” (2024).
Where “and” joins values, the source holds several entries; their conditions need not be identical. Identical values can stand only once.

Tested on: U2OS
Experiment: Multiplex assay against U2OS
Type: toxicity, cell-based
Conditions: human
Outline: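 Live cells were stained at seeding with Hoechst33342, BioTracker Green Microtubule Cytoskeleton Dye, MitoTracker Red and Annexin V Alexa Fluor 680, then imaged on a CQ1 microscope at 37°C and 5% CO2 after compound addition. CellPathfinder machine-learning gating split cells into Hoechst high-intensity objects or normal cells. Normal cells were split into healthy, pyknosed or fragmented nuclei, and pyknosed cells into mitotic or apoptotic. Tubulin, mitochondrial-mass and membrane-permeability phenotypes are per cents of healthy-nucleus cells.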

[1] = 12 h, 1 µM, compound concentration 1 uM
[2] = 12 h, 10 µM, compound concentration 10 uM
[3] = 24 h, 1 µM, compound concentration 1 uM
[4] = 24 h, 10 µM, compound concentration 10 uM
[5] = 48 h, 1 µM, compound concentration 1 uM
[6] = 48 h, 10 µM, compound concentration 10 uM

## CCCCC[C@H](O)/C=C/[C@H]1[C@H](O)CC(=O)[C@@H]1CCCCCCC(=O)O [ALPROSTADIL]
[1]
  Population Apoptotic (%): 100% and 77%
  Population Fragmented Nuclei (%): 31% and 11%
  Population Healthy Nuclei (%): 62% and 81%
  Population Hoechst High Intensity Objects (%): 1% and 0%
  Population Membrane Permeable-Phenotype (%): 4% and 9%
  Population Mitochondria Different-Phenotype (%): 2% and 5%
  Population Mitotic Cells (%): 0% and 22%
  Population Normal (%): 98% and 100%
  Population Pyknosed Nuclei (%): 6%
  Population Tubulin-Different-Phenotype (%): 2% and 6%
  Total Cell Count: 219 and 132
[2]
  Population Apoptotic (%): 71% and 77%
  Population Fragmented Nuclei (%): 23% and 15%
  Population Healthy Nuclei (%): 69% and 75%
  Population Hoechst High Intensity Objects (%): 1% and 2%
  Population Membrane Permeable-Phenotype (%): 1% and 5%
  Population Mitochondria Different-Phenotype (%): 0% and 3%
  Population Mitotic Cells (%): 28% and 22%
  Population Normal (%): 98% and 97%
  Population Pyknosed Nuclei (%): 6% and 8%
  Population Tubulin-Different-Phenotype (%): 0% and 5%
  Total Cell Count: 222 and 104
[3]
  Population Apoptotic (%): 91% and 87%
  Population Fragmented Nuclei (%): 25% and 14%
  Population Healthy Nuclei (%): 65% and 75%
  Population Hoechst High Intensity Objects (%): 1% and 0%
  Population Membrane Permeable-Phenotype (%): 5% and 8%
  Population Mitochondria Different-Phenotype (%): 2% and 4%
  Population Mitotic Cells (%): 8% and 12%
  Population Normal (%): 98% and 99%
  Population Pyknosed Nuclei (%): 9%
  Population Tubulin-Different-Phenotype (%): 3%
  Total Cell Count: 263 and 166
[4]
  Population Apoptotic (%): 94% and 100%
  Population Fragmented Nuclei (%): 19% and 12%
  Population Healthy Nuclei (%): 74% and 76%
  Population Hoechst High Intensity Objects (%): 1% and 0%
  Population Membrane Permeable-Phenotype (%): 5% and 4%
  Population Mitochondria Different-Phenotype (%): 0% and 2%
  Population Mitotic Cells (%): 5% and 0%
  Population Normal (%): 98% and 99%
  Population Pyknosed Nuclei (%): 6% and 10%
  Population Tubulin-Different-Phenotype (%): 3% and 1%
  Total Cell Count: 271 and 131
[5]
  Population Apoptotic (%): 87% and 95%
  Population Fragmented Nuclei (%): 22% and 18%
  Population Healthy Nuclei (%): 68% and 71%
  Population Hoechst High Intensity Objects (%): 2% and 3%
  Population Membrane Permeable-Phenotype (%): 4% and 6%
  Population Mitochondria Different-Phenotype (%): 2% and 5%
  Population Mitotic Cells (%): 12% and 4%
  Population Normal (%): 97% and 96%
  Population Pyknosed Nuclei (%): 9%
  Population Tubulin-Different-Phenotype (%): 2% and 6%
  Total Cell Count: 367 and 236
[6]
  Population Apoptotic (%): 88% and 100%
  Population Fragmented Nuclei (%): 13% and 11%
  Population Healthy Nuclei (%): 76% and 77%
  Population Hoechst High Intensity Objects (%): 0% and 2%
  Population Membrane Permeable-Phenotype (%): 4% and 6%
  Population Mitochondria Different-Phenotype (%): 0% and 1%
  Population Mitotic Cells (%): 11% and 0%
  Population Normal (%): 99% and 97%
  Population Pyknosed Nuclei (%): 10%
  Population Tubulin-Different-Phenotype (%): 3% and 4%
  Total Cell Count: 362 and 165

## Cn1cc(C(=O)OCC2CCN(CCNS(C)(=O)=O)CC2)c2ccccc21
[1]
  Population Apoptotic (%): 73% and 77%
  Population Fragmented Nuclei (%): 27% and 20%
  Population Healthy Nuclei (%): 63% and 71%
  Population Hoechst High Intensity Objects (%): 3% and 0%
  Population Membrane Permeable-Phenotype (%): 7% and 13%
  Population Mitochondria Different-Phenotype (%): 4% and 5%
  Population Mitotic Cells (%): 26% and 22%
  Population Normal (%): 96% and 100%
  Population Pyknosed Nuclei (%): 8%
  Population Tubulin-Different-Phenotype (%): 5% and 6%
  Total Cell Count: 226 and 110
[2]
  Population Apoptotic (%): 53% and 57%
  Population Fragmented Nuclei (%): 36% and 18%
  Population Healthy Nuclei (%): 58% and 76%
  Population Hoechst High Intensity Objects (%): 0% and 1%
  Population Membrane Permeable-Phenotype (%): 10% and 17%
  Population Mitochondria Different-Phenotype (%): 5% and 13%
  Population Mitotic Cells (%): 46% and 42%
  Population Normal (%): 99% and 98%
  Population Pyknosed Nuclei (%): 5%
  Population Tubulin-Different-Phenotype (%): 5% and 9%
  Total Cell Count: 252 and 137
[3]
  Population Apoptotic (%): 95% and 100%
  Population Fragmented Nuclei (%): 26% and 17%
  Population Healthy Nuclei (%): 65% and 78%
  Population Hoechst High Intensity Objects (%): 2% and 0%
  Population Membrane Permeable-Phenotype (%): 4% and 10%
  Population Mitochondria Different-Phenotype (%): 2% and 5%
  Population Mitotic Cells (%): 4% and 0%
  Population Normal (%): 97% and 100%
  Population Pyknosed Nuclei (%): 8% and 4%
  Population Tubulin-Different-Phenotype (%): 3% and 6%
  Total Cell Count: 263 and 144
[4]
  Population Apoptotic (%): 92% and 64%
  Population Fragmented Nuclei (%): 33% and 16%
  Population Healthy Nuclei (%): 61% and 73%
  Population Hoechst High Intensity Objects (%): 2% and 1%
  Population Membrane Permeable-Phenotype (%): 11% and 12%
  Population Mitochondria Different-Phenotype (%): 5% and 8%
  Population Normal (%): 97% and 98%
  Population Pyknosed Nuclei (%): 4% and 9%
  Population Tubulin-Different-Phenotype (%): 4% and 8%
  Total Cell Count: 281 and 150
[5]
  Population Apoptotic (%): 91% and 57%
  Population Fragmented Nuclei (%): 20% and 13%
  Population Healthy Nuclei (%): 69% and 75%
  Population Hoechst High Intensity Objects (%): 1% and 2%
  Population Membrane Permeable-Phenotype (%): 8% and 6%
  Population Mitochondria Different-Phenotype (%): 3% and 5%
  Population Normal (%): 98% and 97%
  Population Pyknosed Nuclei (%): 9% and 10%
  Population Tubulin-Different-Phenotype (%): 5% and 4%
  Total Cell Count: 372 and 182
[6]
  Population Apoptotic (%): 88% and 75%
  Population Healthy Nuclei (%): 58% and 79%
  Population Hoechst High Intensity Objects (%): 1% and 3%
  Population Membrane Permeable-Phenotype (%): 9% and 13%
  Population Mitochondria Different-Phenotype (%): 4% and 6%
  Population Mitotic Cells (%): 11% and 25%
  Population Normal (%): 98% and 97%
  Population Pyknosed Nuclei (%): 10%
  Population Tubulin-Different-Phenotype (%): 7% and 5%
  Total Cell Count: 341 and 200
